# Assay results from ChEMBL document CHEMBL1132173, “Novel derivatives of 2-pyridinemethylamine as selective, potent, and orally active agonists at 5-HT1A receptors” (J Med Chem, 1999).
# pEC50, pKi: −log10 of the molar value.
# System: Rattus norvegicus
# Experiment: Induction of lower lip retraction in rat 60 min after administration, effective peroral dose determined in vivo
# Type: functional
# Conditions: po, 1 h
# Procedure, shortened: (§1)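 Observed in 10 min windows centred 15 and 60 min post-dose, 10 s each minute, scoring lower lip retraction present or absent (0–10).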
row,SMILES,ED50
1,Cc1ccc(CNCC2(F)CCN(C(=O)c3ccc(F)c(Cl)c3)CC2)nc1-n1cccn1,1.3 mg/kg
2,CNc1cccc(CNCC2(F)CCN(C(=O)c3ccc(F)c(Cl)c3)CC2)n1,0.32 mg/kg
3,Cc1ccc(CNCC2(F)CCN(C(=O)c3ccc(F)c(Cl)c3)CC2)nc1-c1cc[nH]n1,0.89 mg/kg
4,CNc1cccc(CNCC2(F)CCN(C(=O)c3ccc(Cl)c(Cl)c3)CC2)n1,0.32 mg/kg
5,CCNc1nc(CNCC2(F)CCN(C(=O)c3ccc(F)c(Cl)c3)CC2)ccc1C,0.45 mg/kg
6,CCNc1cccc(CNCC2(F)CCN(C(=O)c3ccc(F)c(Cl)c3)CC2)n1,0.32 mg/kg
7,Cc1ccc(CNCC2(F)CCN(C(=O)c3ccc(F)c(Cl)c3)CC2)nc1N(C)C,0.08 mg/kg
8,CCN(CC)c1nc(CNCC2(F)CCN(C(=O)c3ccc(F)c(Cl)c3)CC2)ccc1C,0.11 mg/kg
9,O=C(c1ccc(F)c(Cl)c1)N1CCC(F)(CNCc2cccc(-n3cccn3)n2)CC1,1.3 mg/kg

# System: Rattus norvegicus
# Experiment: Effective intraperitoneal dose in vivo in rat after 15 mins to induce lower lip retraction
# Type: functional
# Conditions: ip, 0.25 h
# Procedure, shortened: as §1
row,SMILES,ED50
1,Cc1ccc(CNCC2(F)CCN(C(=O)c3ccc(F)c(Cl)c3)CC2)nc1-n1cccn1,0.32 mg/kg
2,CNc1cccc(CNCC2(F)CCN(C(=O)c3ccc(F)c(Cl)c3)CC2)n1,0.11 mg/kg
3,Cc1ccc(CNCC2(F)CCN(C(=O)c3ccc(F)c(Cl)c3)CC2)nc1-c1cc[nH]n1,0.32 mg/kg
4,CNc1cccc(CNCC2(F)CCN(C(=O)c3ccc(Cl)c(Cl)c3)CC2)n1,0.11 mg/kg
5,CCNc1nc(CNCC2(F)CCN(C(=O)c3ccc(F)c(Cl)c3)CC2)ccc1C,0.08 mg/kg
6,CCNc1cccc(CNCC2(F)CCN(C(=O)c3ccc(F)c(Cl)c3)CC2)n1,0.11 mg/kg
7,Cc1ccc(CNCC2(F)CCN(C(=O)c3ccc(F)c(Cl)c3)CC2)nc1N(C)C,0.04 mg/kg
8,CCN(CC)c1nc(CNCC2(F)CCN(C(=O)c3ccc(F)c(Cl)c3)CC2)ccc1C,0.32 mg/kg
9,O=C(c1ccc(F)c(Cl)c1)N1CCC(F)(CNCc2cccc(-n3cccn3)n2)CC1,0.32 mg/kg

# Target: T1, Adrenergic receptor alpha-1 (Rattus norvegicus, UniProt P15823+P23944+P43140)
# T1 sequence (P15823 whole entry): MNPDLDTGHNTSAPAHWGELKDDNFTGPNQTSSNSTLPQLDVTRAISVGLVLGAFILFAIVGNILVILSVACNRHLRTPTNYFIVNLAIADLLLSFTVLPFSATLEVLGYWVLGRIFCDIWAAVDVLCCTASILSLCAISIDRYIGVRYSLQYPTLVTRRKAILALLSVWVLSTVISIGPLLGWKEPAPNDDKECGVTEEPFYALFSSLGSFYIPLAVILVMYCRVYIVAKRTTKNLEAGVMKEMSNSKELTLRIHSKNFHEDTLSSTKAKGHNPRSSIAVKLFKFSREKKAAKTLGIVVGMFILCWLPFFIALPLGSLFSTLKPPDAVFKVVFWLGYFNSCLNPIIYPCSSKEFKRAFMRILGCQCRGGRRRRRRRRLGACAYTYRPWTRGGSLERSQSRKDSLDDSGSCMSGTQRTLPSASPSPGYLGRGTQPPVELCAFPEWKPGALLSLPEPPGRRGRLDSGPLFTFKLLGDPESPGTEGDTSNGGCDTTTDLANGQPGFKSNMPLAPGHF
# T1 sequence (P23944 whole entry): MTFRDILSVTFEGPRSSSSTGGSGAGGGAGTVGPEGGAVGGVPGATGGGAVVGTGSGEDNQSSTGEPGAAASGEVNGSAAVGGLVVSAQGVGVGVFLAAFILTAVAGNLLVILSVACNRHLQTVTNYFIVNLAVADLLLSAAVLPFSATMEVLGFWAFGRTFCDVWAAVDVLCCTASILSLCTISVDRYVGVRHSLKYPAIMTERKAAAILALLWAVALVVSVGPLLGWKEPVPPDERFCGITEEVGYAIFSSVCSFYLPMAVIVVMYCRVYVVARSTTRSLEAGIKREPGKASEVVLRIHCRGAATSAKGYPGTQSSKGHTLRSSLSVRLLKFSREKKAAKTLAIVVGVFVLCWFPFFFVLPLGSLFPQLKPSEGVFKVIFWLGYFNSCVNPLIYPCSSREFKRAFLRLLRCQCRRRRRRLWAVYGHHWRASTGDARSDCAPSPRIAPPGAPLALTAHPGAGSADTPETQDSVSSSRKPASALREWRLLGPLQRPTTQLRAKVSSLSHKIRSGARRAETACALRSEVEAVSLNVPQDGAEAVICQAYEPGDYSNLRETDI
# T1 sequence (P43140 whole entry): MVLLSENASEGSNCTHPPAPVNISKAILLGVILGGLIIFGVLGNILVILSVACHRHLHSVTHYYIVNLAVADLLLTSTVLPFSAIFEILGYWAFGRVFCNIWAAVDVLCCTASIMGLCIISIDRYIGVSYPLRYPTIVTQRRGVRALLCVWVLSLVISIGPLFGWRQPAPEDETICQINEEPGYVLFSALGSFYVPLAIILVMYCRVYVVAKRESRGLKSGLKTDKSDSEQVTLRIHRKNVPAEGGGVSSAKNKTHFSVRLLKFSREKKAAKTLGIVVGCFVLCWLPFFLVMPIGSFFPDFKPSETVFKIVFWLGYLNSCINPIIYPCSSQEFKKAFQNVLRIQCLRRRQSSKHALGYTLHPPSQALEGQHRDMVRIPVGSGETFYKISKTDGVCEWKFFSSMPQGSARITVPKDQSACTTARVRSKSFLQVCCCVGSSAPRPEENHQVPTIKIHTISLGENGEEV
# Experiment: Binding affinity towards Alpha-1 adrenergic receptor using prazosin as a radioligand in rat cortex
# Conditions: not given
# Procedure, shortened: (§2)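 Rat tissue membranes, competition against radioligand at 23 °C. Nonspecific binding: 5-HT for 5-HT1A (30 min), (+)-butaclamol for D2 (60 min), phentolamine for α1 (30 min). Tris HCl 50 mM pH 7.4 buffers. Filtration through glass-fibre filters, then scintillation counting. Run in triplicate; IC50 by nonlinear regression; Ki by Cheng–Prusoff; mean pKi of three determinations.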
row,Log Ki,SMILES
1,-6.92,CNc1cccc(CNCC2(F)CCN(C(=O)c3ccc(Cl)c(Cl)c3)CC2)n1

# System: Rattus norvegicus
# Experiment: Effective intraperitoneal dose in vivo in rat after 60 mins to induce lower lip retraction
# Type: functional
# Conditions: ip, 1 h
# Procedure, shortened: as §1
row,SMILES,ED50
1,CNc1cccc(CNCC2(F)CCN(C(=O)c3ccc(Cl)c(Cl)c3)CC2)n1,0.23 mg/kg

# Target: T2, 5-hydroxytryptamine receptor 1A (Rattus norvegicus, UniProt P19327)
# T2 sequence (P19327 whole entry): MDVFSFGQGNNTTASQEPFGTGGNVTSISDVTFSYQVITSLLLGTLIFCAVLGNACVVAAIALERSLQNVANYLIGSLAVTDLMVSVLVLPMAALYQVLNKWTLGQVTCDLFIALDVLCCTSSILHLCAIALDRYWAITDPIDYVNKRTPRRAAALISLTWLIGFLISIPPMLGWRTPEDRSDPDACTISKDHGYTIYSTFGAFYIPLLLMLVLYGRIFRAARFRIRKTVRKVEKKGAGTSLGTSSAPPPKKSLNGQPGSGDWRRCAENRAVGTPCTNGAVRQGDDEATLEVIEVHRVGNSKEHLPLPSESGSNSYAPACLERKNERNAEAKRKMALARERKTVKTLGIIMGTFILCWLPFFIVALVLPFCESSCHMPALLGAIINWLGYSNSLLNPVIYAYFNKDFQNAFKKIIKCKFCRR
# Experiment: Binding affinity towards 5-hydroxytryptamine 1A receptor in rat cortex using [3H]8-OH-DPAT as a radioligand
# Conditions: not given
# Procedure, shortened: as §2
row,pKi,SMILES
1,9.35,Cc1ccc(CNCC2(F)CCN(C(=O)c3ccc(F)c(Cl)c3)CC2)nc1-n1cccn1
2,8.66,Cc1ccc(CNCC2(F)CCN(C(=O)c3ccc(F)c(Cl)c3)CC2)nc1-c1cc[nH]n1
3,9.83,CCNc1nc(CNCC2(F)CCN(C(=O)c3ccc(F)c(Cl)c3)CC2)ccc1C
4,8.86,CCN(CC)c1nc(CNCC2(F)CCN(C(=O)c3ccc(F)c(Cl)c3)CC2)ccc1C
5,9.31,O=C(c1ccc(F)c(Cl)c1)N1CCC(F)(CNCc2cccc(-n3cccn3)n2)CC1

# Target: T3, 5-hydroxytryptamine receptor 1A (Homo sapiens, UniProt P08908)
# T3 sequence (P08908 whole entry): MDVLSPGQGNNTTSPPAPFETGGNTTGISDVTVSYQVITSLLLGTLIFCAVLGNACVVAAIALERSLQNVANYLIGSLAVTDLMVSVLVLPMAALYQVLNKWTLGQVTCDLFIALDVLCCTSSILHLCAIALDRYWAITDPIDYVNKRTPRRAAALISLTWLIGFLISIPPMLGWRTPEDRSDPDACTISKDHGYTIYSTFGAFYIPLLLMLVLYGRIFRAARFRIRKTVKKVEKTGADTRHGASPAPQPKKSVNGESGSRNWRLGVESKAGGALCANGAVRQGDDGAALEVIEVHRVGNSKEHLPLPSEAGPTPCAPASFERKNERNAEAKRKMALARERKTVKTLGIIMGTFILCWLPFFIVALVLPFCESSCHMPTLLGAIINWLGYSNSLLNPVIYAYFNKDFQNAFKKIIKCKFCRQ
# Experiment: In vitro effective concentration required to inhibit forskolin-stimulated cAMP levels in HA7 cells expressing human 5-HT1A receptor
# Type: functional, cell-based
# Conditions: not given
# Procedure, shortened: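 HeLa HA7 cells stably expressing human 5-HT1A, at 80–90% confluency, antibiotic-free for 24 h. Preincubated 10 min at RT in DMEM/10 mM Hepes, then drug at 0.1 nM–100 µM with 100 µM forskolin and 100 µM IBMX for 10 min at RT. Stopped with 0.1 N HCl; cAMP by radioimmunoassay as % of forskolin control; pEC50.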
row,pEC50,SMILES
1,7.83,Cc1ccc(CNCC2(F)CCN(C(=O)c3ccc(F)c(Cl)c3)CC2)nc1-n1cccn1
2,7.90,CNc1cccc(CNCC2(F)CCN(C(=O)c3ccc(F)c(Cl)c3)CC2)n1
3,8.56,Cc1ccc(CNCC2(F)CCN(C(=O)c3ccc(F)c(Cl)c3)CC2)nc1-c1cc[nH]n1
4,8.18,CNc1cccc(CNCC2(F)CCN(C(=O)c3ccc(Cl)c(Cl)c3)CC2)n1
5,8.08,CCNc1nc(CNCC2(F)CCN(C(=O)c3ccc(F)c(Cl)c3)CC2)ccc1C
6,7.88,CCNc1cccc(CNCC2(F)CCN(C(=O)c3ccc(F)c(Cl)c3)CC2)n1
7,8.43,Cc1ccc(CNCC2(F)CCN(C(=O)c3ccc(F)c(Cl)c3)CC2)nc1N(C)C
8,7.54,CCN(CC)c1nc(CNCC2(F)CCN(C(=O)c3ccc(F)c(Cl)c3)CC2)ccc1C
9,7.91,O=C(c1ccc(F)c(Cl)c1)N1CCC(F)(CNCc2cccc(-n3cccn3)n2)CC1
